Source: PubChem BioAssay (several laboratories)
HSF1 activator: HSF-1 activators, primary screen, NIH3T3-HGL cells, MG132 stress, luminescence, single point; 300,000 compounds, 1.7% hits; activation, % at 9 µM; NIH3T3-HGL HSF-1 luciferase reporter, 8 h; 100% = twice DMSO control signal;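 active = mean replicate activation of at least 50% with a set share of replicates each reaching 50%; inconclusive = only one of those two conditions met; inactive = mean below 50% and too few replicates reaching it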;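 note: 0% = median of the neutral control wells and 100% = twice that signal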
AI-2 QS mod: Vibrio harveyi AI-2 quorum sensing modulators, primary screen, JMH597 strain, luminescence/OD600 ratio; activity change, % at 7.5 µM; Vibrio harveyi JMH597 AI-2 luminescence/OD600 ratio, 9 h; stronger effect = lower value; strain lacks LuxN and CqsS sensors; 0 = neutral-control median; 300,000 compounds, 0.4% hits; AID 2094, 2009; in the data active = activity change below about -75%, passing the limit was not always enough; inconclusive = no clear call, values can overlap the other calls;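 note: luminescence divided by OD600 gain over 9 h not by final OD600 alone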
HSF1 inhib: HSF1 inhibitors in luciferase reporter cells, primary screen, cell-based, NIH3T3, luminescence; 300,000 compounds, 0.77% hits; activity change, negative = inhibition, % at 7.5 µM (by protocol); AID 2098, 2009; NIH3T3-HGL HSE-luciferase, MG132-induced, luminescence 8 h; stronger effect = lower value;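 active = more than half of replicate wells show activity change below -50%, luminescence cut by over half; inconclusive = some wells, but at most half, below -50%; inactive = no replicate well below -50%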;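 note: luciferase reports HSF-1 transcriptional activity via heat shock element; 0% = median of DMSO wells and -100% = zero luminescence signal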
ALR inh: inhibitors of human ALR sulfhydryl oxidase, primary screen, biochemical, H2O2 detection, HRP-luminol luminescence, single point; FAD-linked sulfhydryl oxidase ALR (Homo sapiens), P55789; purified ALR, DTT oxidation; inhibition, % (no concentration beside the values); 290,000 compounds, 3.8% hits; AID 485317, 2010;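 active = mean replicate inhibition above about 79%, with every replicate also reaching it, limit read from the data; inconclusive = only one of the two criteria met; inactive = mean below limit and not every replicate reaching it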
Target sequence (P55789 whole entry, looked up): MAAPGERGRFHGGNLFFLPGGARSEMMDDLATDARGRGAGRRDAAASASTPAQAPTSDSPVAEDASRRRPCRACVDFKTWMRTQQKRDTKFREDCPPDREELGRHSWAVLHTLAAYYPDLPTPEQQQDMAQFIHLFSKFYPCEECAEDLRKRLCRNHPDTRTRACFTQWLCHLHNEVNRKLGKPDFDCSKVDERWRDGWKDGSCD
PHOSPHO1 block: PubChem AID 1565; 290,000 compounds, 1.1% hits; inhibition, % at 13.3 µM; recombinant PHOSPHO1, absorbance phosphatase assay; Phosphoethanolamine/phosphocholine phosphatase (Homo sapiens), Q8TCT1; in the data active = inhibition above about 60%
Target sequence (Q8TCT1 whole entry, looked up): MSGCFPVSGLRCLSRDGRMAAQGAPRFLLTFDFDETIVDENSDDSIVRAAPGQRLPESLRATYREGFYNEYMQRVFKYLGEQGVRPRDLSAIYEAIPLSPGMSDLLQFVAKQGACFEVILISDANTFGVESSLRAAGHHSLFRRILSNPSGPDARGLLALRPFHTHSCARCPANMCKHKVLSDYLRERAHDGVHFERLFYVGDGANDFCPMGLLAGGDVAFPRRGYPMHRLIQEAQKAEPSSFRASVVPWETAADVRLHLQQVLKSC
core dimer inh: inhibitors of HCV core protein dimerization, primary screen, biochemical, TR-FRET, high-throughput; TR-FRET GST/Flag-core106 dimerization, 1536-well; inhibition, % at 5 µM; 300,000 compounds, 0.33% hits; AID 1899, 2009;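 active = inhibition above the mean of all tested compounds plus 3 SD, set per screening campaign, cut at about 45% in these data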
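Material: Tagged HCV core106 pair (GST and Flag) | Amount: GST-core106 13.5 nM, Flag-core106 17 nM | Medium: KF-containing HEPES buffer, pH 7.45, DTT, CHAPS, BSA | Reagent: Eu donor and XL665 acceptor anti-tag antibodies | Schedule: 4 h at 22.5 °C | Technique: Time-resolved FRET, ex 340 nm, em 617 and 671 nm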
An asterisk follows results filed as active. In the library only some 6.8% were active in any assay of this set; here they are far more common.

Screening O=C(COc1ccccc1)Nc1nc(-c2cccnc2)cs1 returned ALR inh 4.2.
COC(=O)c1cc(OC)c(OC)cc1NC(=S)N1CCN(c2ccccc2)CC1 was read as HSF1 activator 2.7, AI-2 QS mod 11.5, HSF1 inhib -6.9, ALR inh 10.3, PHOSPHO1 block 0.1 and core dimer inh 5.7.
`CCOc1ccc(C(=S)NC2CCCCC2)cc1OC` gave HSF1 activator 29.3, AI-2 QS mod 5.4, HSF1 inhib 3.2, ALR inh 56.7, PHOSPHO1 block 80.8* and core dimer inh -6.3.
Screening CCCc1nnc(NC(=O)c2nc(S(=O)(=O)Cc3ccc(C)cc3)ncc2Cl)s1 returned HSF1 activator -81.7, AI-2 QS mod 4.6, HSF1 inhib -80.0*, ALR inh 9.2, PHOSPHO1 block 7.5 and core dimer inh -3.7.
For CCOc1ccc(C2N(c3ccc(F)cc3)C(=O)C3CCCN32)cc1OC (stereo not drawn) the results were HSF1 activator -64.7, AI-2 QS mod 18.9, HSF1 inhib -52.2*, ALR inh -54.5, PHOSPHO1 block -1.3 and core dimer inh -0.2.
For CN(C)c1ccc(NC(=O)C2CCCN(S(=O)(=O)c3ccccc3)C2)cc1 (stereo not drawn) the results were HSF1 activator 3.5, AI-2 QS mod -7.6, HSF1 inhib 4.1, ALR inh 99.5*, PHOSPHO1 block 4.2 and core dimer inh -1.1.
`O=C(NC(=S)NCC1CCCO1)c1ccc([N+](=O)[O-])cc1` (stereo not drawn) gave HSF1 activator -3.2, AI-2 QS mod 39.3, HSF1 inhib -4.6, ALR inh 36.9, PHOSPHO1 block -6.2 and core dimer inh 8.2.
C=CCNCc1ccc(C(=O)NCCCCCCC)cc1[N+](=O)[O-] was read as HSF1 activator -0.9, AI-2 QS mod 19.3, HSF1 inhib 0.7 and core dimer inh 1.9.
Screening COC(=O)C1=NN(c2cccc(C)c2)C2C(=O)N(c3ccccc3OC)C(=O)C12 (stereo not drawn) returned HSF1 activator -10.6, AI-2 QS mod 3.6, HSF1 inhib 4.0, ALR inh 3.4, PHOSPHO1 block -2.0 and core dimer inh 0.5.
`C/C(=N\NC(=O)c1cccc(S(=O)(=O)N2CCOCC2)c1)c1ccc(C)cc1` gave ALR inh 1.5.
Screening Cc1ccn2c(NC3CCCCC3)c(-c3cccc(SC4CCCCC4)c3)nc2c1 returned ALR inh -1.2.
COc1ccc2c(c1)c(C(=O)CN1CCCCC1)c(C)n2C was read as HSF1 activator 72.0*, AI-2 QS mod -7.2, HSF1 inhib 32.2, ALR inh -4.3 and core dimer inh -18.5.
COc1cc(/C=C/C(=O)O)ccc1O was read as HSF1 activator -13.2, AI-2 QS mod 3.8, HSF1 inhib -8.9, ALR inh 87.3* and core dimer inh -2.2.
`O=C(COC(=O)c1ccccc1)NCc1ccco1` gave HSF1 activator -11.7, AI-2 QS mod 11.8, HSF1 inhib 0.2, ALR inh -5.3, PHOSPHO1 block 2.7 and core dimer inh 42.7.
Screening CC1=Nc2ccccc2N=C(NC(=O)CN2CCN(c3ccc(F)cc3)CC2)C1c1ccccc1 (stereo not drawn) returned HSF1 activator 0.8, AI-2 QS mod 31.3, HSF1 inhib -7.1, PHOSPHO1 block 21.9 and core dimer inh 4.4.
For CC(C)(C)c1ccc(NC(=O)Nc2ccc(F)cc2)cc1 the results were HSF1 activator 57.1*, AI-2 QS mod -84.8*, HSF1 inhib 30.2, ALR inh -9.8, PHOSPHO1 block 39.4 and core dimer inh 2.0.
O=C(Nc1ccc(C(F)(F)F)cc1)c1cnc(N2CCN(c3ccccn3)CC2)c2ccccc12 was read as HSF1 activator -7.9, AI-2 QS mod 26.3, HSF1 inhib -1.3, ALR inh -2.2, PHOSPHO1 block 15.9 and core dimer inh -63.0.
For Fc1ccc(Nc2nc(N3CCOCC3)c3ccccc3n2)cc1 the results were HSF1 activator -5.8, AI-2 QS mod 9.2, HSF1 inhib -15.8, ALR inh 92.8*, PHOSPHO1 block -8.7 and core dimer inh -5.4.
`COc1ccccc1C(=O)NCCC(=O)N1CCCCC1` gave HSF1 activator -2.9, AI-2 QS mod 9.8, HSF1 inhib -5.7, ALR inh -15.0, PHOSPHO1 block 18.5 and core dimer inh 0.1.
For CCC(C)n1c(OC)nc2c1c(=O)n(C)c(=O)n2C (stereo not drawn) the results were HSF1 activator -2.1, AI-2 QS mod 29.5, HSF1 inhib -7.4, ALR inh -3.5, PHOSPHO1 block 31.2 and core dimer inh -2.5.
Screening Cc1c(/C(O)=C2\C(=O)C(=O)N(CCN(C)C)C2c2ccccc2)cnn1-c1ccccc1 (stereo not drawn) returned HSF1 activator -63.5, AI-2 QS mod 29.4, HSF1 inhib -63.3*, ALR inh 0.5, PHOSPHO1 block -9.8 and core dimer inh 5.6.
`CC(=O)/C(=N\Nc1ccc(Cl)cc1)Sc1nnc(-c2ccccc2)n1-c1ccccc1` gave HSF1 activator -62.4, AI-2 QS mod 24.0, HSF1 inhib -55.2*, PHOSPHO1 block 15.8 and core dimer inh 20.1.
For CCOC(=O)CSc1nc(N2CCOCC2)c2c(c1C#N)CC(C)(C)N(C)C2 the results were HSF1 activator 11.1, AI-2 QS mod 8.6, HSF1 inhib -5.0, ALR inh 99.6*, PHOSPHO1 block 3.7 and core dimer inh -9.0.
`COc1ccc(CCNC(=O)c2ccc(C)s2)cc1OC` gave HSF1 activator 17.8, AI-2 QS mod 8.1, HSF1 inhib 10.8, ALR inh 6.6, PHOSPHO1 block -9.8 and core dimer inh -0.7.
`O=C(c1ccco1)N1CCN(C(=O)c2cc(-c3ccncc3)nc3ccc(Br)cc23)CC1` gave HSF1 activator -23.2, AI-2 QS mod 12.9, HSF1 inhib -4.2 and core dimer inh 14.6.
Cc1cc(C)c2nc(SCC#N)cc(C)c2c1 was read as HSF1 activator 6.5, AI-2 QS mod 1.6, HSF1 inhib -1.5, ALR inh -11.4, PHOSPHO1 block -1.3 and core dimer inh 1.3.
